# Sampled rows, rich in hits. Any-hit rate of the full collection: about 1.9%.
# CHRM5 antagonist = blocks acetylcholine activation of human M5 receptor | CHO-hM5 cells, Fluo-8 calcium fluorescence, ACh EC80 | inhibition, % at 3 µM | 360,000 compounds, 0.59% hits;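 active = inhibition above a per-plate cutoff, the mean of that plate's test compounds plus 3 SD, cut at about 27% in these data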;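 note: 0% = acetylcholine EC80 with DMSO and 100% = DMSO without agonist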
# M4 PAM = potentiates acetylcholine response at human M4 receptor; CHO-K1 hM4/Gqi5, Fluo-8 calcium fluorescence, ACh EC20; 0% = ACh EC20, 100% = maximal ACh; P08173; AID 624126; activation, % at 3 µM; 360,000 compounds, 0.4% hits;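 active = activation above its plate's cutoff, the mean activation of sample wells plus 3 SD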
# Target sequence (P08173 whole entry, looked up): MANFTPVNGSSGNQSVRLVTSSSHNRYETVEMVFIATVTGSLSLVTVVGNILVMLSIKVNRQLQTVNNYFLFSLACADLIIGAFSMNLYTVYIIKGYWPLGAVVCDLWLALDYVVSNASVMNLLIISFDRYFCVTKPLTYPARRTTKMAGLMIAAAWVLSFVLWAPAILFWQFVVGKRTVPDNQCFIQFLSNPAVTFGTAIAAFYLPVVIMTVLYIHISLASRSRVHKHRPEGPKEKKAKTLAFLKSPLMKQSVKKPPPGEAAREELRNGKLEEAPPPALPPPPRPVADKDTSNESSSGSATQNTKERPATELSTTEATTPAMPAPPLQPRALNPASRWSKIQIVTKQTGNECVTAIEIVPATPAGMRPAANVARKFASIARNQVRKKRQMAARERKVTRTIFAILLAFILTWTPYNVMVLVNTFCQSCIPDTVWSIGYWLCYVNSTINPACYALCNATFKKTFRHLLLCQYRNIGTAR
# CHRM5 agonist = agonists of human muscarinic M5 receptor (CHRM5); activation, % at 3 µM; 360,000 compounds, 0.19% hits; CHO-K1 hM5 cells, Fluo-8 calcium fluorescence; 0% DMSO wells, 100% maximal acetylcholine response; P08912;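 active = activation above the run's mean over test compounds plus 3 SD, cut at about 23% in these data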;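 note: signal is peak over basal fluorescence ratio across the kinetic read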
# M4 antag = CHRM4 antagonism in calcium assay | P08173 | CHO-hM4 cells, ACh EC80, Fluo-8 calcium fluorescence | inhibition, % at 3 µM | 360,000 compounds, 0.73% hits;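 active = inhibition above its plate's cutoff, the mean inhibition of sample wells plus 3 SD, cut at about 27% in these data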;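 note: 0% = acetylcholine EC80 with DMSO and 100% = DMSO without agonist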
# CHRM5 PAM = positive allosteric modulators of human muscarinic M5 receptor. 360,000 compounds, 0.3% hits. CHO-K1 hM5, Fluo-8 calcium, ACh EC20 PAM; 0% = ACh EC20, 100% = ACh EC100. AID 624038. activation, % at 3 µM. P08912;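 active = activation above the run cutoff, the mean activation of all test compounds plus 3 SD, cut at about 18% in these data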
#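 Measured by: Fluo-8 calcium fluorescence; material: human M5 receptor in CHO-K1 cells; schedule: Post-acetylcholine fluorescence recording 140 s; benchmarks: low control EC20 acetylcholine (0%), high control EC100 acetylcholine (100%); read-out: Max/basal fluorescence ratio as % of EC20–EC100 ACh window; compound: single dose, 3 µM nominal final test concentration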
# CHRM4 agonist = CHRM4 agonism in calcium assay. P08173. CHO-K1 hM4/Gqi5, Fluo-8 calcium fluorescence; vehicle 0%, full acetylcholine response 100%. activation, % at 3 µM. 360,000 compounds, 0.14% hits. AID 624127;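 active = activation above the run mean over all test wells plus 3 SD, cut at about 32% in these data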;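 note: peak over basal fluorescence ratio per well then scaled between controls; 0% = DMSO wells and 100% = acetylcholine at EC100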
# Active calls of the source: *.
SMILES,CHRM5 antagonist,M4 PAM,CHRM5 agonist,M4 antag,CHRM5 PAM,CHRM4 agonist
COc1cc(NC(=O)c2cc(Cl)ccc2Cl)ccc1-c1cc2ccccc2oc1=O,-9,14,-1,1,3,1
CC[n+]1ccccc1/C=C1\Sc2ccc(C)cc2N1C,0,3,-1,-10,1,0
O=C(CN1C(=O)NC2(CCCC2)C1=O)NCc1ccccc1,11,5,0,-11,-3,1
CCCSc1nc(NCc2ccco2)c2c3c(sc2n1)COC(C)(C)C3,-3,43*,4,5,4,-1
COc1ccccc1-[n+]1c(C)cc(/C=C2\Sc3ccccc3N2C)cc1C,53*,-40,14,40*,-29,16
COc1ccc(-n2c3c(cc(C(=O)N4CCCCC4)c2=O)C(=O)CC(C)(C)C3)cc1,2,-8,-3,27*,12,1
COc1ccc(C)cc1S(=O)(=O)N1CCN(C(=O)c2ncoc2-c2ccc(C)cc2)CC1,11,-4,-5,0,-8,9
Cn1nnnc1SCC(=O)N1c2ccccc2Sc2ccc(Cl)cc21,10,-13,-12,14,-13,2
COc1ccc(Cn2ccnc2)cc1Br,8,1,-4,29*,6,1
O=C(Nc1ccc(Cl)c(Cl)c1)Nc1ccccc1NS(=O)(=O)c1cccs1,30*,-9,4,6,-19,13
Cn1c(SCc2nc3ccccc3[nH]2)nnc1-c1cnccn1,3,-5,-2,0,19*,2
COc1ccc(C2SCC(=O)N2c2c(C)n(C)n(-c3ccccc3)c2=O)cc1OC (stereo not drawn),0,7,5,-7,33*,1
CCOC(=O)c1cc([N+](=O)[O-])c([N+](=O)[O-])cc1NC(C)=O,0,2,-3,-4,-1,-3
COc1ccc(C(=O)c2sc(Nc3ccccc3)c(C(=O)Nc3ccc(OC)c(OC)c3)c2N)cc1,17,1,-1,-11,-6,2
COc1ccc(C2=Nn3c(nnc3-c3ccc(OC)cc3)SC2)cc1,9,7,-5,28*,-5,3
Cc1ccc(S(=O)(=O)NC(=O)NCCc2ccccc2)cc1,5,8,-5,-9,-4,0
O=C(N/N=C/c1ccc(OCc2ccc(F)cc2)cc1)c1ccccc1,-13,20*,-2,-7,6,2
CCC1CCCCN1CCCNC(=O)Cn1ncc2c(C)n(Cc3ccccc3Cl)c(C)c2c1=O (stereo not drawn),7,-17,-6,28*,-7,0
CC(=O)Nc1ccc(NC(=O)C(C)OC(=O)C23CC4CC(CC(Cl)(C4)C2)C3)cc1 (stereo not drawn),13,0,8,1,-1,5
COc1ccccc1/C=C(\NC(=O)c1cccc(C)c1)C(=O)Nc1ccccn1,11,27*,-2,27*,13,8
Cc1cccc(N(CC(=O)NCc2ccco2)C(=O)CCC(=O)Nc2nccs2)c1,5,-4,1,0,-2,0
O=S(=O)(/N=C(/Nc1cccnc1)c1ccccc1)c1ccc(F)cc1F,5,2,-3,10,6,0
Cc1ccc(CNC(=O)N2CCN(S(=O)(=O)c3ccccc3)CC2)cc1,-4,4,-5,-8,3,2
COc1ccc(C2c3[nH]c4ccccc4c3C[C@H]3C(=O)N(C4CCN(Cc5ccccc5)CC4)CC(=O)N23)c(OC)c1 (stereo partly drawn),6,-15,-4,27*,-4,5
O=C1/C(=C\c2ccc(C(F)(F)F)cc2)CSc2sccc21,0,6,-3,-12,1,-1
SMILES,CHRM5 antagonist,M4 PAM,CHRM5 agonist,M4 antag,CHRM5 PAM,CHRM4 agonist
COc1cccc(CN(CC(=O)NC2CCCC2)C(=O)Cn2nnc(-c3cccs3)n2)c1,-1,4,-12,6,-8,3
C[C@@H]1CN([C@@H](C)CO)C(=O)c2c(c3ccccc3n2C)-c2ccccc2CO[C@H]1CN(C)C(=O)[C@H](C)c1ccccc1,0,4,-3,-21,-2,-2
CCN(CC(=O)Nc1ccc2c(c1)OCCO2)C(=O)/C=C/c1cccc(C(F)(F)F)c1,10,7,-1,8,7,2
Cc1ccc(-c2csc(Nc3ccccn3)n2)cc1,-4,14*,10,-14,14,-1
O=C(CN1C(=O)c2ccccc2S1(=O)=O)c1ccc2c(c1)OCCCO2,0,-4,-4,0,2,6
COc1ccc(-n2c(C)nc3c(cnn3-c3ccc(C)c(C)c3)c2=O)cc1,4,-11,1,31*,-1,1
Cc1ccccc1S(=O)(=O)c1c(C)cc(C)n(C(C)C)c1=O,-11,1,-5,-10,22*,0
Clc1ccc(Nc2ccc(NCc3ccccc3)nn2)cc1,0,-31,4,14,-18,50*
Cc1ccc(N2C(=O)Nc3ccc(Br)cc3C2(O)C(=O)NCCN(C)C)cc1C (stereo not drawn),10,-7,-4,8,-3,0
Cc1ccc(CNC(=O)C(NS(=O)(=O)c2cccc3nsnc23)C(C)C)cc1 (stereo not drawn),30*,-5,-4,0,-8,2
CCCC(=O)NC(=S)c1c(C)n(C)n(-c2ccccc2)c1=O,-8,10,6,-13,10,-2
CCSc1ncc(Cl)c(C(=O)Nc2ccc(S(=O)(=O)Nc3onc(C)c3C)cc2)n1,48*,10,4,1,3,0
CCN1/C(=C/C(C)=C/c2sc3ccccc3[n+]2CC)Sc2ccccc21,42*,-18,3,34*,-18,9
COc1ccc(CN2CCNC(=O)C2CC(=O)NC2CCCCCCC2)cc1OC (stereo not drawn),8,-26,-10,36*,-6,2
O=C(O)c1ccc(Br)cn1,-5,20*,2,-1,13,1
O=C1c2cc([N+](=O)[O-])ccc2-c2cc(Br)c(N=C(NO)C(F)(F)F)cc21,10,1,11,-10,-10,5
Cc1nc2cc(NC(=O)N3CCN(c4ccccn4)CC3)ccc2o1,-2,-4,1,5,-3,1
CCOC(=O)c1c(S(=O)(=O)NCC(=O)Nc2ccc(F)cc2F)c(C)n(C)c1C,-13,18*,-1,-8,13,0
Cc1cc2c(cc1C)N(C(=O)CSc1nncn1C)C(C)(C)c1ssc(=S)c1-2,34*,-11,-7,11,-23,-3
CC(C)CNC(=O)C(=O)NCCC1CCCCN1S(=O)(=O)c1cccs1 (stereo not drawn),2,3,-1,-12,7,2
CCN1C(=O)[C@H]2[C@@H](c3ccc(C)cc3)N3C(=O)N(c4ccc(OC)cc4)C(=O)[C@@]3(Cc3ccc(Cl)cc3)[C@H]2C1=O,-1,31*,1,-12,5,4
